# Laboratory results from publication PMC4971946 (Pharmacognosy Magazine, 2016).
# Target: rat intestinal sucrase (Rattus norvegicus, UniProt P23739)
# Assay: Assay of sucrase inhibitory activity
# Format: biochemical
# Summary of the method: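 Rat intestinal sucrase-isomaltase prepared by Dahlqvist's method. Enzyme preincubated 10 min at 37°C with test sample (25–200 µg/ml, maleate buffer pH 6.0); reaction started with 60 mM sucrose solution, stopped after 30 min with 3,5-dinitrosalicylic acid reagent, boiled 5 min, A540 read. % inhibition relative to untreated-enzyme control lacking sample; three experiments.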
# Sequence of rat intestinal sucrase (P23739 whole entry): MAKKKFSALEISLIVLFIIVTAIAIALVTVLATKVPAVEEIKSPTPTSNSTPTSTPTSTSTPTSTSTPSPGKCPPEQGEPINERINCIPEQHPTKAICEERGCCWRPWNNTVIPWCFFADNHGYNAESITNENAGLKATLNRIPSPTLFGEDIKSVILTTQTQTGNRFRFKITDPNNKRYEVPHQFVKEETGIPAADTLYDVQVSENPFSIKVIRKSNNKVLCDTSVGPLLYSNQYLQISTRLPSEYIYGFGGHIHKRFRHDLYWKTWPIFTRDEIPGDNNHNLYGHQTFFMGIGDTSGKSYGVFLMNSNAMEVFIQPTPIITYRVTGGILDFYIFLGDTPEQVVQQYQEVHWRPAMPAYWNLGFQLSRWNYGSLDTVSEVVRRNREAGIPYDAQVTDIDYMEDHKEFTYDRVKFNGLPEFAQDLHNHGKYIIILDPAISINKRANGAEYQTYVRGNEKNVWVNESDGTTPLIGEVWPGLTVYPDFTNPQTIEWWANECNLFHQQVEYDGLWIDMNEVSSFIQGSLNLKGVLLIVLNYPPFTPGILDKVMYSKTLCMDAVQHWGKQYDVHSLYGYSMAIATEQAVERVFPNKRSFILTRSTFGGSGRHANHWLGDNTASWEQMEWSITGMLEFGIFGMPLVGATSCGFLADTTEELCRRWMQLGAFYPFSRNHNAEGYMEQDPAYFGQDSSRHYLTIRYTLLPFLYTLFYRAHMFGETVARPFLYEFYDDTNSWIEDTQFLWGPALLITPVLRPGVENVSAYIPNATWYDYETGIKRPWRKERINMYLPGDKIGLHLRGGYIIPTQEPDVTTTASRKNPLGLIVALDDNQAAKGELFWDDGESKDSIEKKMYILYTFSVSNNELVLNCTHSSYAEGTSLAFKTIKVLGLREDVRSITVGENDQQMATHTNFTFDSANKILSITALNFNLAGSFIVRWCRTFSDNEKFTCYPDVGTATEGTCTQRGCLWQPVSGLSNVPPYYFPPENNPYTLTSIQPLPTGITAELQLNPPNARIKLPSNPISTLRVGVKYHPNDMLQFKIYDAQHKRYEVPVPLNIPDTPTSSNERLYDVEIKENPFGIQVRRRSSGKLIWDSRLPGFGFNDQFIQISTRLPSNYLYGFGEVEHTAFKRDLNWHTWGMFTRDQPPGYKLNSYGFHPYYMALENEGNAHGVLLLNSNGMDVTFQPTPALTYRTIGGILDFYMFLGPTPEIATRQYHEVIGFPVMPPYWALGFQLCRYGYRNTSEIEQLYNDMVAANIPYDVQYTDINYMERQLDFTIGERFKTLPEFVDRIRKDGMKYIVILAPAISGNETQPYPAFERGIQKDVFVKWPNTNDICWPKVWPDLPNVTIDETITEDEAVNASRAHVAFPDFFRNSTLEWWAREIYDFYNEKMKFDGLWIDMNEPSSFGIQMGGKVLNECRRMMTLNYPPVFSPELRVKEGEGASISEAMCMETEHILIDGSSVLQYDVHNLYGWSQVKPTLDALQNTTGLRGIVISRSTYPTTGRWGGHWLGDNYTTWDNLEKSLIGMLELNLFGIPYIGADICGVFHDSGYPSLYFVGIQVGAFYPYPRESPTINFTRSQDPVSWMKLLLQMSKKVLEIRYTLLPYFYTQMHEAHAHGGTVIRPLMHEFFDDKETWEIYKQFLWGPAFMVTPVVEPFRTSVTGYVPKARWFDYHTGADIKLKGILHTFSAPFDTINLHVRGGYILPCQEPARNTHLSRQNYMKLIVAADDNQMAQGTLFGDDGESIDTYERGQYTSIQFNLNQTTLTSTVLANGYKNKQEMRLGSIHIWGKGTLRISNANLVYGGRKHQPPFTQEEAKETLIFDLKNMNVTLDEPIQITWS
SMILES,"sucrase inhibitory activity IC50 (rat intestinal sucrase, in vitro) [µg/mL]",IC50 [µM]
"O=C1O[C@H]2[C@H](O)[C@@H](CO)OC(O)[C@@H]2OC(=O)c2cc(O)c(O)c(O)c2-c2c1cc(O)c(O)c2O (stereo partly drawn) [Compound 2, 2,3-hexahydroxydiphenoyl-(α/β)-D-^4C1-glucopyranose]",195.62,
"O=c1c(O[C@@H]2O[C@@H](CO)[C@H](O)[C@H]2O)c(-c2ccc(O)c(O)c2)oc2cc(O)cc(O)c12 [Compound 3, avicularin]",,217
"O=C1OC[C@H]2OC(=O)c3cc(O)c(O)c(O)c3-c3c(O)c(O)c(O)c4c3C(=O)O[C@H]([C@H]3OC(=O)c5c-4c(O)c(O)c(O)c5[C@H]3O)[C@@H]2OC(=O)c2cc(O)c(O)c(O)c2-c2c1cc(O)c(O)c2O [Compound 4, castalagin]",,148
"O=c1c(O[C@@H]2O[C@H](CO)[C@@H](O)[C@H](O)[C@H]2O)c(-c2ccc(O)c(O)c2)oc2cc(O)cc(O)c12 [Compound 5, quercetin-3-O-glucoside]",,194
